Measurements taken from ChEMBL document CHEMBL1125784, “Geiparvarin analogues. 2. Synthesis and cytostatic activity of 5-(4-arylbutadienyl)-3(2H)-furanones and of N-substituted 3-(4-oxo-2-furanyl)-2-buten-2-yl carbamates” (J Med Chem, 1991).
≈ marks a conversion by molar mass, not a printed value.

Tests used:
Assay type in all cases: functional, cell-based
MT4 [1] = test: Inhibitory activity against proliferation of human T-lymphocyte MT-4 tumor cell line
Method in brief: (§1)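 MT-4 cells in growth medium, plated at 6.25×10^4 cells/well with serial compound concentrations. Incubation was 72 h at 37 °C, humidified and CO2-controlled, then cells were counted electronically (Coulter). IC50 is the concentration lowering viable cell number by 50%.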

FM3A [2] = test: Inhibitory activity against proliferation of murine mammary carcinoma FM3A tumor cell line; settings: Mus musculus
Method in brief: (§2)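 Molt/4F or FM3A cells were suspended in growth medium and plated at 5×10^4 cells/well with varying compound concentrations. They proliferated 72 h at 37 °C in a humidified, CO2-controlled atmosphere before Coulter-counter enumeration. IC50 is the concentration giving a 50% drop in viable cell count.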

MOLT-4F [3] = test: Inhibitory activity against proliferation of human T-lymphoblast Molt/4F tumor cell line; method in brief: as §2
L1210 [4] = test: Inhibitory activity against proliferation of murine leukemia L1210 tumor cell line; settings: Mus musculus
Method in brief: (§3)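 L1210 cells in growth medium, seeded at 5×10^4 cells/well with a range of test compound concentrations, grown 48 h at 37 °C in humidified CO2-controlled air. Cells were counted in a Coulter counter. IC50 is the concentration reducing viable cell number by 50%.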

MT4 [5] = test: Inhibitory activity against proliferation of human(MT-4) tumor cell.; method in brief: as §1
MOLT-4F [6] = test: Inhibitory activity against proliferation of human(Molt/4F) tumor cell.; method in brief: as §2
FM3A [7] = test: Inhibitory activity against proliferation of murine (FM3A) tumor cell.; settings: Mus musculus; method in brief: as §2
L1210 [8] = test: Inhibitory activity against proliferation of murine (L1210) tumor cell.; settings: Mus musculus; method in brief: as §3

IC50 (MOLT-4F [3]) [µg/mL] | IC50 (L1210 [4]) [µg/mL] | IC50 (MOLT-4F [6]) [µg/mL] | IC50 (L1210 [8]) [µg/mL] | SMILES | IC50 (MT4 [1]) [µg/mL] | IC50 (FM3A [2]) [µg/mL] | IC50 (MT4 [5]) [µg/mL] | IC50 (FM3A [7]) [µg/mL]
10 (≈ 35.2 µM) | 18 (≈ 63.3 µM) | – | – | COc1ccc(/C=C/C=C(\C)C2=CC(=O)C(C)(C)O2)cc1 | 5.7 (≈ 20 µM) | 25 (≈ 87.9 µM) | – | –
– | – | 2.9 (≈ 8.14 µM) | 2 (≈ 5.61 µM) | COc1cc2ccc(=O)oc2cc1OC/C=C(\C)C1=CC(=O)C(C)(C)O1 | – | – | 0.6 (≈ 1.68 µM) | 3.9 (≈ 10.9 µM)
6.6 (≈ 24.7 µM) | 4.9 (≈ 18.3 µM) | – | – | C/C(=C\COC(=O)NC(C)C)C1=CC(=O)C(C)(C)O1 | 2.3 (≈ 8.6 µM) | 7.2 (≈ 26.9 µM) | – | –
3.4 (≈ 11.1 µM) | 3.7 (≈ 12 µM) | – | – | C/C(=C\COC(=O)NC1CCCCC1)C1=CC(=O)C(C)(C)O1 | 2.4 (≈ 7.81 µM) | 13 (≈ 42.3 µM) | – | –
7.1 (≈ 27.3 µM) | 23 (≈ 88.3 µM) | – | – | C/C(=C\C=C/C1CCCCC1)C1=CC(=O)C(C)(C)O1 | 8.4 (≈ 32.3 µM) | 10.8 (≈ 41.5 µM) | – | –
– | – | 13 (≈ 40.3 µM) | 63 (≈ 195 µM) | C/C(=C\C=C\c1ccc2ccc(=O)oc2c1)C1=CC(=O)C(C)(C)O1 | – | – | 2.9 (≈ 9 µM) | > 100
14 (≈ 55 µM) | 14 (≈ 55 µM) | – | – | C/C(=C\C=C\c1ccccc1)C1=CC(=O)C(C)(C)O1 | 6.5 (≈ 25.6 µM) | 15 (≈ 59 µM) | – | –
– | – | 1.7 (≈ 5.04 µM) | 2 (≈ 5.93 µM) | CCCCCCCCNC(=O)OC/C=C(\C)C1=CC(=O)C(C)(C)O1 | – | – | 1.3 (≈ 3.85 µM) | 7.1 (≈ 21 µM)
– | – | 10.7 (≈ 37.2 µM) | 5.1 (≈ 17.7 µM) | C/C(=C\COC(=O)NCCCl)C1=CC(=O)C(C)(C)O1 | – | – | 6.4 (≈ 22.2 µM) | 20.8 (≈ 72.3 µM)
6 (≈ 19 µM) | 4.7 (≈ 14.9 µM) | – | – | C/C(=C\COC(=O)NCc1ccccc1)C1=CC(=O)C(C)(C)O1 | 2 (≈ 6.34 µM) | 8.1 (≈ 25.7 µM) | – | –
> 200 | > 200 | – | – | C/C(=C\COC(=O)Nc1ccccc1)C1=CC(=O)C(C)(C)O1 | 103 (≈ 342 µM) | > 200 | – | –
5.3 (≈ 18.8 µM) | 2.6 (≈ 9.24 µM) | – | – | CCCCNC(=O)OC/C=C(\C)C1=CC(=O)C(C)(C)O1 | 1.2 (≈ 4.27 µM) | 7.7 (≈ 27.4 µM) | – | –
6.1 (≈ 21.7 µM) | 4.1 (≈ 14.6 µM) | – | – | C/C(=C\COC(=O)NC(C)(C)C)C1=CC(=O)C(C)(C)O1 | 2.1 (≈ 7.46 µM) | 7.1 (≈ 25.2 µM) | – | –
7.7 (≈ 29 µM) | 6.2 (≈ 23.4 µM) | – | – | C=CCNC(=O)OC/C=C(\C)C1=CC(=O)C(C)(C)O1 | 2.8 (≈ 10.6 µM) | 7.6 (≈ 28.6 µM) | – | –
